# ChEMBL document CHEMBL1124216, “A novel class of potential central nervous system agents. 3-Phenyl-2-(1-piperazinyl)-5H-1-benzazepines” (1988)
# Assays:
# Format in all cases: functional
# Mus musculus [1] = test: Antiexploratory activity (EXPL) of mice determined by an antimex activity meter, 50 mg/kg of dose was administered perorally; Moderate inhibition (51-71%); conditions: route oral
# Mus musculus [2] = test: Antireserpine activity (RES) of mice after peroral administration of 50 mg/kg of compound; Moderate inhibition (51-71%); conditions: route oral
# Mus musculus [3] = test: Antireserpine activity (RES) of mice after peroral administration of 100 mg/kg of compound; No inhibition; conditions: route oral
# Mus musculus [4] = test: Antimaximal electroshock seizure (MES) activity in mice after peroral administration of 100 mg/kg of compound; 3/5; conditions: route oral
# Mus musculus [5] = test: Antipentylene tetrazole activity was determined in mice when administered perorally; conditions: po
# Method in brief: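 Groups of five male Std-ddY mice received compound orally in 0.5% tragacanth, then pentylenetetrazole 175 mg/kg ip. Blockade of the tonic extensor component scored as anticonvulsant. ED50 was the dose protecting 50% of animals (Litchfield-Wilcoxon).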
# Mus musculus [6] = test: Antiexploratory activity (EXPL) of mice determined by an antimex activity meter,100 mg/kg of dose was administered perorally; Slight inhibition (31-50%)
# Mus musculus [7] = test: Antimaximal electroshock seizure activity was determined in mice when administered perorally; conditions: po
# Mus musculus [8] = test: Antitremorine activity(TRM) of mice after peroral administration of 100 mg/kg of compound; No inhibition; conditions: route oral
# Mus musculus [9] = test: Antiexploratory activity (EXPL) of mice determined by an antimex activity meter, 100 mg/kg of dose was administered perorally; No inhibition; conditions: route oral
# Mus musculus [10] = test: Antimaximal electroshock seizure (MES) activity in mice after peroral administration of 100 mg/kg of compound; 2/5; conditions: route oral
# Mus musculus [11] = test: Antimaximal electroshock seizure (MES) activity in mice after peroral administration of 100 mg/kg of compound; 4/5; conditions: route oral
# Mus musculus [12] = test: Antireserpine activity (RES) of mice after peroral administration of 100 mg/kg of compound; conditions: route oral
# Mus musculus [13] = test: Antitremorine activity(TRM) of mice after peroral administration of 100 mg/kg of compound; conditions: route oral
# Mus musculus [14] = test: Antimaximal electroshock seizure (MES) activity in mice after peroral administration of 10 mg/kg of compound; 0/5; conditions: route oral
# Mus musculus [15] = test: Antiexploratory activity (EXPL) of mice determined by an antimex activity meter, 100 mg/kg of dose was administered perorally; conditions: route oral
# Mus musculus [16] = test: Exploratory activity of mice determined by an antimex activity meter, 50 mg/kg of dose was administered perorally; conditions: Mus musculus, po
# Method in brief: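 Male Std-ddY mice (20-25 g), five per dose; compound in 0.5% aqueous tragacanth given orally. Two hours later each mouse placed in an Animex activity meter cage and locomotor activity counted for 3 min. Mean suppression expressed as percent inhibition of control; ED50 by Litchfield-Wilcoxon.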
# Mus musculus [17] = test: The homovanillic acid (HVA) levels in mouse brain at 50 mg/kg of dose.
# Method in brief: (§1)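 Mice dosed orally in 0.5% aqueous tragacanth; brains of five mice per compound pooled. Homovanillic acid measured in brain extracts and reported as brain level.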
# Canis familiaris = test: Inhibition of apomorphine induced emesis in dogs at 1 mg/kg of dose.; conditions: Canis lupus familiaris
# Method in brief: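 Beagle dogs (10-15 kg), groups of three, given compound po in a gelatin capsule; 2 h later apomorphine hydrochloride 0.3 mg/kg sc. Vomiting counted for 1 h; mean inhibition as percent of control. ED50 is the dose giving 50% inhibition of emesis, by Litchfield-Wilcoxon.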
# Mus musculus [18] = test: Antiexploratory activity (EXPL) of mice determined by an antimex activity meter, 50 mg/kg of dose was administered perorally; potent inhibition; conditions: route oral
# Mus musculus [19] = test: 3,4 -Dihydroxy phenylacetic acid (DOPAC) levels in mouse brain at 50 mg/kg dose.
# Method in brief: (§2)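 Male Std-ddY mice, 20-25 g, dosed orally with compound in 0.5% aqueous tragacanth. DOPAC was measured fluorometrically after purification by column chromatography on Sephadex G-10 and QAE-Sephadex. Brains from five mice per compound were pooled for each determination.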
# Mus musculus [20] = test: 3,4 -Dihydroxy phenylacetic acid (DOPAC) levels in mouse brain at 10 mg/kg dose.; method in brief: as §2
# Mus musculus [21] = test: Exploratory activity of mice determined by an antimex activity meter, 10 mg/kg of dose was administered perorally; conditions: route oral
# Mus musculus [22] = test: Antiexploratory activity (EXPL) of mice determined by an antimex activity meter, 10 mg/kg of dose was administered perorally; No inhibition; conditions: route oral
# Mus musculus [23] = test: The homovanillic acid (HVA) levels in mouse brain at 10 mg/kg of dose.; method in brief: as §1
# Mus musculus [24] = test: Antireserpine activity (RES) of mice after peroral administration of 50 mg/kg of compound; Slight inhibition (31-50%); conditions: route oral
# Mus musculus [25] = test: Antitremorine activity(TRM) of mice after peroral administration of 10 mg/kg of compound; Slight inhibition (31-50%); conditions: route oral
SMILES,inhibition in vivo at 100 mg/kg (Mus musculus [3]),ED50 (Mus musculus [5]),ED50 (Mus musculus [7]),inhibition in vivo at 100 mg/kg (Mus musculus [8]),inhibition in vivo at 100 mg/kg (Mus musculus [9]),Activity (Mus musculus [11]),inhibition in vivo at 100 mg/kg (Mus musculus [13]),Activity (Mus musculus [14]),other results
CN1CCN(C2=Nc3ccccc3CC=C2c2ccc(O)cc2)CC1,–,–,–,–,–,–,–,–,inhibition in vivo at 50 mg/kg (Mus musculus [1]): 51%; inhibition in vivo at 50 mg/kg (Mus musculus [2]): 51%
Cc1ccc2c(c1)CC=C(c1ccccc1)C(N1CCN(CCO)CC1)=N2.O=C(O)/C=C/C(=O)O,< 30%,39.4 mg/kg,103 mg/kg,< 30%,–,–,–,–,Activity (Mus musculus [4]): 3; Inhibition (Mus musculus [6]): 31%
CCN1CCN(C2=Nc3ccc(Br)cc3CC=C2c2ccc(Cl)cc2)CC1.O=C(O)/C=C/C(=O)O,< 30%,–,–,< 30%,< 30%,–,–,–,Activity (Mus musculus [10]): 2
CN1CCN(C2=Nc3ccc(Cl)cc3CC=C2c2ccccc2)CC1.Cl.Cl,–,42.9 mg/kg,89.4 mg/kg,–,–,4,> 71%,0,inhibition in vivo at 100 mg/kg (Mus musculus [12]): < 30%; inhibition in vivo at 100 mg/kg (Mus musculus [15]): < 30%
CCN1CCN(C2=Nc3ccccc3CC=C2c2ccc(F)cc2)CC1.Cl.Cl,–,–,–,–,–,–,–,–,inhibition in vivo at 50 mg/kg (Mus musculus [16]): 86.8%; Control (Mus musculus [17]): 461%; inhibition in vivo at 1 mg/kg (Canis familiaris): 100%; inhibition in vivo at 50 mg/kg (Mus musculus [18]): > 71%; Control (Mus musculus [19]): 345%; Control (Mus musculus [20]): 287%; inhibition in vivo at 10 mg/kg (Mus musculus [21]): 10.6%; inhibition in vivo at 10 mg/kg (Mus musculus [22]): < 30%; Control (Mus musculus [23]): 432%; inhibition in vivo at 50 mg/kg (Mus musculus [24]): 31%
CCN1CCN(C2=Nc3ccc(Cl)cc3CC=C2c2ccccc2)CC1.Cl.Cl,< 30%,34.7 mg/kg,93.1 mg/kg,–,< 30%,4,> 71%,0,inhibition in vivo at 10 mg/kg (Mus musculus [25]): 31%
